Calb biofilm kill: mixtures killing C. albicans biofilm; C. albicans biofilm persisters + clotrimazole, fluorescence viability; primary screen in compound mixtures of four per well; inhibition, % at 7.6 µM; 0.02% of 120,000 active; AID 1242;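 active = inhibition above 30.3% in the primary screen of four-compound pools, then above 30% when the compound was retested; inconclusive = passed the primary limit but could not be retested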;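 also: compounds exposed to preformed 24 h biofilms for 48 h; 0% = untreated biofilm control and 100% = clotrimazole plus chlorhexidine kill blank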
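System: C. albicans CAF4-2 wild-type biofilms; Medium: RPMI/MOPS medium, pH 7.0; Reagent: Clotrimazole, 50 µg/mL; Times: biofilm formation 24 h, compound exposure 48 h, 37 °C; Detection: 2-h Alamar Blue fluorescence, 535/590 nm excitation/emission; Evaluation: percent inhibition of biofilm viability.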
ROMK mod: human ROMK K+ channel modulation, primary screen. P48048. Tet-inducible ROMK, thallium flux fluorescence; actives lie on both sides. B-score at 10 µM. 2% of 130,000 active. AID 1918;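 active = signal ratio slope over the read window, or its plate-corrected B-score, at least 3 SD from the plate mean, either direction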;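 also: B-score of the F/F0 ratio slope over 7 to 12 s after thallium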
Target sequence (P48048 whole entry, looked up): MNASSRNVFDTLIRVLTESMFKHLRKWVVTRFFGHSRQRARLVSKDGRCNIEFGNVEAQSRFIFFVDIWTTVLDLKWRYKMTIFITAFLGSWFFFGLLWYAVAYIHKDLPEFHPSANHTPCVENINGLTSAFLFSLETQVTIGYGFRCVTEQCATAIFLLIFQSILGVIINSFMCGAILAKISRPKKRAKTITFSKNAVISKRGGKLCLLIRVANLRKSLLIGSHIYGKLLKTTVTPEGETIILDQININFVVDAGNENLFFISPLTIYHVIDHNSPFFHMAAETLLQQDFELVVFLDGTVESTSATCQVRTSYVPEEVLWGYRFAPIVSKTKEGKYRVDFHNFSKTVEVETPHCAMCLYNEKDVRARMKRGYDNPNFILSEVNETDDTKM
Pf gamet viab: inhibitors of late stage P. falciparum gametocyte viability | P. falciparum stage V gametocytes, ATP luminescence, 24 h | inhibition, % at 10.9 µM | 0.065% of 150,000 active | AID 743093;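 active = inhibition above the mean plus 3 SD of compounds within the control limits, set per campaign, cut at about 38% in these data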;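 also: 0% = DMSO wells and 100% = medium only without gametocytes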
ROMK hit retest: confirmation of human ROMK potassium channel modulators | 54% of 3,000 active | ROMK thallium flux, fluorescence ratio; active compounds read low | shares compounds with ROMK mod | normalized thallium flux (F/F0 slope) at 10 µM;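 active = Flux at 10 µM at least 3 SD below or above vehicle control mean in one or both replicates; inconclusive = no clear call, values can overlap the other calls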
* = called active by the depositor; u = inconclusive; x = no result given. Shown is part of a subset that was picked to be rich in hits.

SMILES	Calb biofilm kill	ROMK mod	Pf gamet viab	ROMK hit retest
CC1CCN(C(=O)/C(=C/c2ccccc2Cl)c2ccccc2)CC1	x	x	-10.5	x
O=c1c2ccccc2nc(-c2ccccc2)n1Cc1ccco1	x	x	5.3	x
CCSc1nnc(NC(=O)NC(C)(C(F)(F)F)C(F)(F)F)s1	16.7	-0.878	x	x
Cc1cccc(-c2nc(CN3CCCC(C(=O)NC4CCCCCC4)C3)c(C)o2)c1 (centres undefined)	x	-3.52*	-30.7	0.0624*
O=C(Nc1ccc(S(=O)(=O)Nc2ncccn2)cc1)c1cccc(S(=O)(=O)N2CCOCC2)c1	5.6	x	9.8	x
CCOC(=O)c1cnn(-c2ccccc2)c1-n1cccc1C(=O)C(=O)N(C)C	14.6	0.945	-29.2	x
O=S(=O)(Nc1nc2ccccc2s1)c1ccc(Br)s1	x	-3.18*	x	0.0525*
O=C1c2ccccc2C(=O)N1CCCn1c2ccc(Cl)cc2c2nc3ccccc3nc21	x	x	6.8	x
Oc1nc(Nc2ccc(F)cc2)sc1/C=C1\C=Nc2ccccc21	12.4	1.5	9.4	x
CC(C)CCNC(=O)COc1ccc(N(C)S(=O)(=O)c2ccc(F)cc2)cc1	9.9	-0.0686	x	x
CCN(C1CCCCC1)S(=O)(=O)c1ccc(OC)c(C)c1	x	-3.41*	8.6	0.0663*
COc1cccc(NC(=O)COC(=O)c2nc3nccc(C)n3n2)c1	x	x	-3.7	x
COC(=O)N/N=C/c1cn(Cc2ccccc2F)c2ccccc12	14.8	-3.35*	-10.7	0.0586*
COc1ccccc1NC(=O)C/C(C)=N/NC(=O)COc1c(Br)cc(Br)cc1OC	8.1	-0.121	16.6	x
Cc1cccc(NC(=S)NNC(=O)c2cccc([N+](=O)[O-])c2)c1	-0.2	-1.09	7.6	x
COc1ccc(CC(=O)N2CCCc3ccccc32)cc1OC	x	-1.86	x	x
O=C(O)c1cc(O)ccc1NC(=O)C(c1ccccc1)c1ccccc1	x	x	17.4	x
CCCC(c1nnnn1Cc1ccc(F)cc1)N1CCN(C)CC1 (centres undefined)	17.0	1.02	-10.4	x
O=C(CSCc1ccccc1Br)N/N=C/c1ccccc1C(=O)O	9.2	-0.00156	10.7	x
CC(C)Cn1cnc2c(c(-c3ccccc3)c(-c3ccccc3)n2Cc2ccco2)c1=N	x	-4.34*	x	0.044*
CCCC(=O)Nc1sc2c(c1C(=O)OC)C(C(=O)OC)CC2 (centres undefined)	13.9	x	x	x
COc1ccc(S(=O)(=O)NCC(c2cccnc2)N2CCN(c3ccc(F)cc3)CC2)cc1C (centres undefined)	x	-3.85*	x	0.0743
CCNC(=O)COC(=O)c1cc(C)n(-c2ccccc2)c1C	15.7	0.857	-20.6	x
C[C@@H]1CN=C2N(CCNC(=O)CCC3CCCCC3)[C@H](Cc3ccc(O)cc3)CN21	19.8	x	15.7	x
Nc1nc2ccccc2n1C(=O)c1ccc(F)cc1	5.0	1.24	10.7	x
SMILES	Calb biofilm kill	ROMK mod	Pf gamet viab	ROMK hit retest
COc1ccc([C@H]2CC(=O)C=C(/C=C/c3ccc(C(F)(F)F)cc3)C2)cc1	x	x	9.1	x
Fc1ccccc1C1c2[nH]c3ccccc3c2CCN1Cc1ccoc1 (centres undefined)	15.6	0.56	4.8	x
NC(=O)CCCn1c(C(=O)c2cc(Cl)c(N)c(Cl)c2)c2ccc([N+](=O)[O-])cc2[n+]1[O-]	x	x	21.0	x
CC(C)(C)n1cnc2cc(NC(=O)c3ccc(Cl)cc3)ccc21	x	x	-23.1	x
Cc1cc(C)cc(N(CC(=O)NC(C)C)C(=O)CCC(=O)Nc2ccccn2)c1	x	x	-13.8	x
Cc1cccc(NC(=O)c2cnccn2)c1	x	x	9.7	x
Nc1nc(-c2ccccc2)cn1/N=C/c1ccccc1	23.7	7.27*	-3.2	0.0888
Cc1cc(C(=O)OCC(=O)NCc2ccco2)c(C)n1-c1ccc(F)cc1	x	5.13*	x	0.0899
COC(=O)c1cnc(Oc2c(Cl)cc(N)cc2Cl)cc1C(F)(F)F	21.1	-0.587	2.5	x
COc1ccc(Cn2c(O)c(C=Nc3ccc(O)cc3)c3ccccc3c2=O)cc1	12.2	0.332	x	x
COc1ccc(CCC(C)Nc2ccccc2F)cc1 (centres undefined)	11.9	0.233	-14.2	x
O=Cc1ccc(-c2cccc([N+](=O)[O-])c2)o1	8.7	x	-30.9	0.101*
O=C(CN1CCC(c2nc3ccccc3s2)CC1)NCc1ccccc1	14.0	-3.01*	x	0.0733
COc1ccc(OC)c(/C=C2\SC(=S)N(C(C(=O)O)c3ccccc3)C2=O)c1 (centres undefined)	-0.7	x	1.0	0.0517*
N#CC1=C(N)C(C#N)(C#N)C2(CCC3(CC2)OCCO3)C2CC3(CC=C12)OCCO3 (centres undefined)	x	0.675	x	x
CC(=O)NCCc1nc2ccccc2n1CCOc1cccc(C)c1	11.3	0.0809	-12.8	x
C[n+]1nc(Nc2cccc(F)c2)sc1-c1ccc(C(=O)O)cc1	14.8	x	x	x
Cc1ccccc1NC(=O)OCc1cn(-c2ccc(Cl)cc2)nn1	x	x	7.5	x
COc1ccc(OCC(O)CN2CCC(CN3C(=O)c4cccc5cccc(c45)C3=O)CC2)cc1 (centres undefined)	x	x	7.1	x
CCC(=O)c1ccc(OC(C)C(=O)NC2(C#N)CCCCC2)cc1 (centres undefined)	-1.8	0.168	-51.6	x
Cc1ccc(NC(=O)NCC2CCN(Cc3cc(C)ccc3Cl)CC2)c(C)c1	10.5	-3.76*	-1.8	0.0544*
N#Cc1c(F)cccc1NCCCn1ccnc1	x	x	-3.2	x
CN(C(=O)CCl)C1CCCc2ccccc21 (centres undefined)	19.9	-1.49	2.4	x
COc1ccccc1N1CCN(/N=C/c2ccccc2C(=O)O)CC1	x	x	-21.2	x
COc1ccc2cc(C(c3nnnn3Cc3ccc(F)cc3)N3CCCCCC3)c(=O)[nH]c2c1 (centres undefined)	x	x	x	0.0557*
SMILES	Calb biofilm kill	ROMK mod	Pf gamet viab	ROMK hit retest
CCc1cccc(CC)c1NC(=O)CN1C2CCCC1CC(NC(=O)Nc1cccc(OC)c1)C2 (centres undefined)	5.9	-3.96*	15.0	u
O=C(Cn1ccc(NC(=O)OCc2ccccc2)nc1=O)NCCCN1CCCC1=O	x	x	1.7	x
O=C(/C(=C/c1ccc(Cl)cc1)c1nc2ccccc2[nH]1)c1cccs1	x	-5.42*	x	0.0567*
CC(=O)/C(N=Nc1c(C)n(C)n(-c2ccccc2)c1=O)=C(\C)O	-9.8	-0.443	-17.9	x
Cc1nn(-c2ccccc2)c(N2CCCC2)c1/C=N/NC(=O)c1cc(-c2cccnc2)nc2ccccc12	17.9	x	3.7	x
O=C(NC1CCCCC1)c1ccc(CNc2ccccc2)o1	x	x	17.6	x
